A selection: hits, their analogues and other compounds. The true share with any hit is near 2.7%.
HGIII-sPLA2 inh – Blocks human group III sPLA2 activity; Q9NZ20; QFRET BODIPY PC-A2 liposome hydrolysis, fluorescence; inhibition, % at 12.2 µM; actives 0.56% (n = 370,000); AID 743126;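 active means inhibition above mean plus 3 SD of compounds lying within the high and low control bounds, cut at about 19% in these data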
ARFGAP1 inh – inhibits rat ARF GTPase activating protein 1 | Q62848 | Arfgap1-stimulated ARF1 GTP hydrolysis, GDP FP detection | inhibition, % at 16.5 µM | actives 0.26% (n = 360,000);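 active means inhibition above a per-plate limit, mean inhibition of low control wells plus 3 SD, cut at about 25% in these data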
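System: truncated rat Arfgap1 GAP domain / Benchmarks: high control wells lacking Arfgap1, low control full reaction with DMSO / Times: compound-enzyme preincubation 20 min, reaction 120 min, detection 60 min, 25 °C / Repeats: one replicate per compound / Also added: human ARF1(Δ1-17)-GTP substrate / Measured by: Tracer-displacement fluorescence polarization with EDTA stop, 620/688 nm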
ASAP1 GAP inh – inhibitors of human ASAP1 ArfGAP activity; ASAP1-stimulated ARF1 GTP hydrolysis, GDP FP detection; actives 0.19% (n = 360,000); inhibition, % at 16.5 µM; Q9ULH1; AID 624377; in the data active means inhibition above about 25%
MsrA act – activates bovine MsrA enzyme; purified bovine MsrA, absorbance read-out; activation, % at 10.6 µM; actives 0.3% (n = 360,000); in the data active means activation above about 7.5%
MsrA inh – bovine MsrA inhibition; AID 651718; inhibition, % at 15.5 µM; actives 0.75% (n = 360,000); purified bovine MsrA, absorbance read-out; in the data active means inhibition above about 4.5%
Rev-erbA mod – Rev-erb alpha (human) modulation; AID 1259318; activity, % at 10 µM; actives 0.79% (n = 370,000); Rev-erbα–FITC-DNA binding, fluorescence polarization, 90 min; P20393;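 active means activity above about 14%, limit read from the data; passing the limit was not always enough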
Target sequence (P20393 whole entry, looked up): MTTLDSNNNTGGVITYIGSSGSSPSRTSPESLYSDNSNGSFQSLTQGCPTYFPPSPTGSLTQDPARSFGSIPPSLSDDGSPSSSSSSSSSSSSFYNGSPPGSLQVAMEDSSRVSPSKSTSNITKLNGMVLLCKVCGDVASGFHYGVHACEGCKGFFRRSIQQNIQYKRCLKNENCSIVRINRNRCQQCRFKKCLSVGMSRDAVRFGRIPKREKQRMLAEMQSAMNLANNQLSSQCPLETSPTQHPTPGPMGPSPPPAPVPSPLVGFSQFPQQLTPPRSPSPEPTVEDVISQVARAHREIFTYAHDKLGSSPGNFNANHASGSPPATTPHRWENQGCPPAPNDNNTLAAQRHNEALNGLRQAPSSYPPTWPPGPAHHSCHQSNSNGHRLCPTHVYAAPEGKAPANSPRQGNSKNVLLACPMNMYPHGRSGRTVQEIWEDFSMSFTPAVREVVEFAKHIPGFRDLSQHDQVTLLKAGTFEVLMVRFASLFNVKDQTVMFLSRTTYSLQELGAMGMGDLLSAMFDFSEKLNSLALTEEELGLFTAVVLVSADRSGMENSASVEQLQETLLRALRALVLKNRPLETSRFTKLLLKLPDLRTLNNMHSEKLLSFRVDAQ
MsrA activ conf – bovine methionine sulfoxide reductase A activation confirmed; shares compounds with MsrA act; actives 12% (n = 1,000); activation, % at 10.6 µM; purified bovine MsrA, absorbance read-out; AID 602270; in the data active means activation above about 4%;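 further: enzyme coupled to thioredoxin and thioredoxin reductase with NADPH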
Large screens that a line does not name were inactive (follow-up assays come after a bar, where shown).

O=C(Nc1cccc([N+](=O)[O-])c1)NC1CCS(=O)(=O)C1 (centres undefined)	none
CCNC(=S)NNC(=O)c1cccn(Cc2ccc(Cl)cc2Cl)c1=O	none
CC(C)(C)c1cc(NC(=O)c2ccco2)n(-c2ccccc2)n1	MsrA act 16.1 | MsrA activ conf inactive
Nc1nnc2cc(Br)ccc2n1	none
O=C(CSc1ccccc1C(=O)O)NCc1ccccc1	MsrA act 8.1 | MsrA activ conf inactive
CC1Cc2ccccc2N1C(=O)COC(=O)c1cccc(Br)c1 (centres undefined)	MsrA act 24 | MsrA activ conf inactive
O=C(CCCn1c(=O)c2cccn2c2cccnc21)NCCc1ccc(Cl)cc1	none
Fc1ccc(NC(=S)Nc2ccccc2N2CCOCC2)cc1Cl	MsrA act 9.7 | MsrA activ conf inactive
COc1ccc(CNS(=O)(=O)c2cc3c(cc2Br)CC(C)N3C(C)=O)cc1 (centres undefined)	none (no result: ARFGAP1 inh, ASAP1 GAP inh, MsrA act, MsrA inh)
O=C(O)c1ccccc1N1C(=O)c2cccc3cccc(c23)C1=O	none
COc1ccc(/C=C/C(=O)NCCc2ccc(S(N)(=O)=O)cc2)cc1	MsrA act 12.5 | MsrA activ conf inactive
COC(=O)c1ccccc1S(=O)(=O)N1CCC(c2nc3ccccc3o2)CC1	MsrA act 11.9 | MsrA activ conf inactive
Cc1ccccc1Nc1n[nH]c(=S)s1	MsrA act 11 | MsrA activ conf inactive
Cc1ccc(-n2c(SCc3nc4ccccc4[nH]3)nnc2-c2ccccn2)cc1	none (no result: ARFGAP1 inh, ASAP1 GAP inh, MsrA act, MsrA inh)
O=C(/C=C/c1ccccc1)C1=C(O)C(=O)N(CCO)C1c1cccc([N+](=O)[O-])c1 (centres undefined)	MsrA act 9.9 | MsrA activ conf inactive
CCCCn1nnnc1C(c1ccccc1)N1CCN(c2cc(C)ccc2C)CC1 (centres undefined)	none
O=C(NC1CCCCN(Cc2cccc(Cl)c2)C1=O)c1ccc(-c2ccccc2)cc1 (centres undefined)	none (no result: ARFGAP1 inh, ASAP1 GAP inh, MsrA act, MsrA inh)
Cc1ccsc1/C=N/n1c(-c2ccco2)n[nH]c1=S	MsrA act 11 | MsrA activ conf inactive
O=C(COC(=O)c1cccs1)Nc1cccc(S(=O)(=O)NC2=NCCCCC2)c1	none
Cc1ccc(N(C)S(=O)(=O)c2cccc(C(=O)OCC(=O)N(C)Cc3ccccc3)c2)cc1	none
CC[C@H]1C(=O)[C@@H](Cc2ccccc2)[C@@H]2CCN3C(=O)CCC[C@H]1[C@H]23	MsrA act 17.3 | MsrA activ conf inactive
O=C(NCCO)c1cccc2c1-c1ccccc1C2=O	none
COc1cc(NC(=O)CSCc2ccccc2)c(C(=O)O)cc1OC	MsrA act 10.0 | MsrA activ conf inactive
COc1cc(NC(=O)C2CCCN(S(=O)(=O)c3cccs3)C2)cc(OC)c1 (centres undefined)	none (no result: ARFGAP1 inh, ASAP1 GAP inh, MsrA act, MsrA inh)
COc1cccc(NC(=O)CN(C)CC(=O)NCc2ccc3c(c2)OCO3)c1	MsrA act 11 | MsrA activ conf inactive
CC(=O)N1CCC(C(=O)N2c3ccccc3N=C(c3ccc(C(F)(F)F)cc3)C2C(=O)NC2CCCC2)CC1 (centres undefined)	none (no result: MsrA act)
Cc1cnc(C)c(Nc2nc(C(N)Cc3ccc(F)cc3)cs2)n1 (centres undefined)	none
CC(=O)N1CCc2cc(N=NC3=C(O)CCCC3=O)ccc21	MsrA act 8.7 | MsrA activ conf inactive
Cc1ccc(-c2ccc(/C=N/NC(=O)CN3CCCC3)o2)cc1Cl	MsrA act 8.8 | MsrA activ conf inactive
C#CCOCCOCCOCCNc1nc(N2CCN(C(=O)[C@H]([C@@H](C)CC)n3cc(CCCN=C(N)N)nn3)CC2)nc(N2CCN(C(=O)[C@H]([C@@H](C)CC)n3cc(CCC(=O)O)nn3)CC2)n1	MsrA act 7.9 | MsrA activ conf inactive
NC1=C(Br)C(=O)c2ccccc2C1=O	MsrA act 9.7 | MsrA activ conf 9.4
O=C1c2ccccc2C(=O)c2c(/C=C/N3CCCCC3)ccnc21	MsrA act 9.7 | MsrA activ conf 4.3
O=C(Nc1ccc2c(c1)OCO2)O[C@@H]1CC[C@@]23CCCN2C(=O)CCC[C@H]3C1	none (no result: ARFGAP1 inh, ASAP1 GAP inh, MsrA act, MsrA inh)
CC(C)C[C@H]1COc2cccc(F)c2S(=O)(=O)N1Cc1cn(CCC2OCCO2)nn1	none (no result: ARFGAP1 inh, ASAP1 GAP inh, MsrA act, MsrA inh)
COc1ccc2c(c1)C1(Nc3ccccc3-c3nc4ccccc4n31)C(=O)N2 (centres undefined)	MsrA act 8.7 | MsrA activ conf inactive
COc1cc(O)c(C(CC(=O)N2CCC(C)CC2)c2ccc3c(c2)OCO3)c(OC)c1 (centres undefined)	none (no result: ARFGAP1 inh, ASAP1 GAP inh, MsrA act, MsrA inh)
CCc1ccc(NC(=O)c2cc(-c3ccc(OC)cc3)on2)cc1	none
O=S(=O)(c1ccc(NC(=S)N/N=C/c2ccc(O)c(O)c2)cc1)N1CCOCC1	none
O=C(COC(=O)c1ccc([N+](=O)[O-])s1)Nc1ccc(F)cc1	MsrA act 19.6 | MsrA activ conf 9.1
CCN(CC)CCCOC(=O)C(c1ccccc1)c1ccccc1	none
O=C1c2ccccc2-c2c1cccc2C(=O)N(CCO)CCO	MsrA act 11.7 | MsrA activ conf inactive
O=C(CC(c1ccccc1)c1cc(Cl)ccc1O)N1CCOCC1 (centres undefined)	MsrA act 9.8 | MsrA activ conf inactive
COc1ccc2nc(SCC(=O)N3CC(=O)Nc4ccccc43)c(C#N)cc2c1	none
CCCCNC(=O)O[C@H]1CC[C@@]23CCCN2C(=O)CCC[C@H]3C1	none (no result: ARFGAP1 inh, ASAP1 GAP inh, MsrA act, MsrA inh)
Nc1nc(-c2cccs2)c(CC(=O)O)s1	none
CC1Cc2ccccc2N1C(=O)COC(=O)c1ccc(Br)o1 (centres undefined)	none
c1ccc(-n2cnc3cc(NCc4ccco4)ccc32)cc1	MsrA act 9.5 | MsrA activ conf inactive
O=C(Nc1ccc2c(c1)OCCO2)c1cncc(Br)c1	MsrA act 9.2 | MsrA activ conf inactive
COc1ccc(CC(=O)OCc2cc3ccccc3[nH]c2=O)cc1	none
O=C(CCSc1ccccn1)c1ccccc1	MsrA act 7.8 | MsrA activ conf inactive
O=C(COC(=O)c1ccc([N+](=O)[O-])s1)NCc1ccccc1	MsrA act 8.4 | MsrA activ conf inactive
O=C1CCCC(O)=C1N=Nc1ccc(Cl)c(Cl)c1	none
Cc1nc2c(nc1C)C(=O)c1ccccc1C2=O	MsrA act 13 | MsrA activ conf 8.4
C=CCNC(=O)c1nc2ccccc2s1	MsrA act 9.6 | MsrA activ conf inactive
CCOC(=O)c1nn(-c2ccc(C)cc2)c2nc(Nc3ccccc3)cc(=O)n12	none
O=C(COC(=O)c1ccc([N+](=O)[O-])s1)Nc1cccc(S(=O)(=O)NC2=NCCCCC2)c1	MsrA act 9.8 | MsrA activ conf 4.4
COc1ccc(CN2C(C(=O)NC3CCCC3)CSCCS2(=O)=O)cc1 (centres undefined)	none (no result: ARFGAP1 inh, ASAP1 GAP inh, MsrA act, MsrA inh)
Cc1ccc(C)c(NS(=O)(=O)c2cc(C(=O)N3CCc4ccccc4C3)ccc2Cl)c1	MsrA act 8.2 | MsrA activ conf inactive

Assay outcomes deposited in PubChem BioAssay by several laboratories.
